GSK3 alpha inh = blockers of GSK3A enzyme activity – biochemical, luminescence, cell-free homogeneous, HTS, primary screen; Glycogen synthase kinase-3 alpha (Homo sapiens), P49840; GSK-3 alpha kinase, ADP-Glo luminescence, 60 min; inhibition, % at 10 µM; hit rate 0.1% among 320,000; AID 2650, 2010;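 active means more than half of replicates show inhibition above 20%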;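 further: GST-tagged GSK-3 alpha with peptide substrate and 25 µM ATP; 0% = DMSO neutral wells and 100% = GW8510 positive control wells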
Target sequence (P49840 whole entry, looked up): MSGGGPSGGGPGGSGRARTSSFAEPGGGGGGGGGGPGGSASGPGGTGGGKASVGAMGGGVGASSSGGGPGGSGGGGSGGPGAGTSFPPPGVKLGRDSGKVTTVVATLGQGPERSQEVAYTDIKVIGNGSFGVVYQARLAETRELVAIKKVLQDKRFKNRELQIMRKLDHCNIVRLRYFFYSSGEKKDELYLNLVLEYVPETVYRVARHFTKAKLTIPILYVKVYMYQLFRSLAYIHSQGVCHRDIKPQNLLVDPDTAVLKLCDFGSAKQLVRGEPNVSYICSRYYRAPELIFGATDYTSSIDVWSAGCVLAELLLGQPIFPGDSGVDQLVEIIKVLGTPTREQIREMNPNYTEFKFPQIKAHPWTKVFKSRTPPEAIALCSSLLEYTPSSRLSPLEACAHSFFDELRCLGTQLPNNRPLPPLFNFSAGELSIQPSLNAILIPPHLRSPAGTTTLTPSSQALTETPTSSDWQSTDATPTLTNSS
SR-BI uptake up = activators of SR-BI mediated DiI-HDL uptake, primary screen, ldlA[mSR-BI] CHO cells, DiI fluorescence; 3 h; 100 = double the neutral-control signal; activation, % at 12.5 µM; hit rate 0.096% among 320,000; AID 504775, 2011;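 active means mean replicate activation of at least 60% and every replicate at or above 60%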;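 further: 0% = median plate neutral-control signal and 100% = twice that signal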
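Material: SR-BI-overexpressing, LDLR-lacking CHO cells; schedule: compound exposure 3 h, 37 °C; reagent: DiI-labelled HDL at 10 µg/mL final; technique: bottom-read fluorescence, 550/595 nm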
SR-BI DiI inh = inhibitors of SR-BI mediated HDL lipid uptake, primary screen, ldlA[mSR-BI] cells, fluorescence, single point. Scavenger receptor class B member 1 (Mus musculus), Q61009. ldlA[mSR-BI] CHO cells, DiI-HDL uptake fluorescence, 3 h. inhibition, % at 12.5 µM. hit rate 0.96% among 320,000;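 active means mean replicate inhibition of at least 70% and a set share of replicates each scoring 70 or more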;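 further: 0% = median of neutral control wells and 100% = median of positive control wells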
GSK3beta inhib = human GSK3beta kinase inhibitors, primary screen, biochemical, cell-free homogeneous, HTS; GST-GSK3beta kinase, ADP-Glo luminescence, 60 min; stronger effect = lower value; activity score (negative = inhibition), % at 10 µM; hit rate 0.038% among 300,000; AID 2097, 2009;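 active means more than half of replicate wells score below -50%, meaning over 50% inhibition versus plate controls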;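 further: 0% = median DMSO wells and -100% = median GW8510 positive control wells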
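Assay system: GST-fused GSK3beta enzyme, cell-free / Medium: Tris pH 7.5 buffer with MgCl2, DTT, BSA, heparin / Also added: peptide substrate plus 25 µM ATP (final) / Compound: 10 µM single point / Timing: kinase reaction with compound 60 min at room temperature / Detection: ADP-Glo luminescence / Benchmarks: DMSO neutral wells and GW8510 at 20 µM as positive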
CDK5 p35 inh = inhibitors of human CDK5/p35 kinase, primary screen, biochemical, single concentration; Recombinant CDK5/p35, ADP-Glo luminescence, 60 min; inhibition, % at 10 µM; hit rate 0.01% among 330,000;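 active means highest replicate inhibition of at least 50% and at least 75% of replicates reaching 50%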;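 further: plate controls were DMSO neutral control for no effect and GW8510 at 10 µM for full effect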
Active calls of the source: *; · = not tested or not shown; ! = not confirmed by another sample. Most compounds without a hit are left out; they make up all but 1.1% or so of the library.

SMILES	GSK3 alpha inh	SR-BI uptake up	SR-BI DiI inh	GSK3beta inhib	CDK5 p35 inh
COc1cc(OC)c(NC(=S)Nc2cccc(C(C)=O)c2)cc1Cl	1	-87	87*	2	2
Cc1ccc2nc(C)cc(C(=O)N3CCCC(N4CCN(c5ccccc5C)CC4)C3)c2c1 (configuration not stated)	-1	-62	62	-1	1
O=C(c1cccc(S(=O)(=O)N2CCc3ccccc32)c1)N1CCN(c2ccccn2)CC1	-1	-7	7	2	2
Cc1ccc(CN2CCN(C3CCCC3)C(CCO)C2)s1 (configuration not stated)	-3	4	-4	-1	-1
COc1ccc(C(=O)NC(=S)Nc2cc3oc4ccccc4c3cc2OC)cc1	2	-32	32	1	1
CCCCN1C(=O)/C(=C/C=C2\SCCN2C)SC1=S	·	-71	71*	-4	2
COc1cc(/C=N/NC(=O)CC#N)ccc1Oc1nc(Cl)ncc1F	1	-82	82*	1	-4
Cc1cccc(NC(=S)NNC(=O)Cc2ccccc2)c1	-1	211*	-211	1	-2
COc1ccc(-n2c(C)c(C)c3c(NCCCO)ncnc32)cc1	0	16	-16	-2	1
CC(Oc1ccccc1)C(=O)N1CCN=C1SCc1ccccc1 (configuration not stated)	0	28	-28	3	1
O=C(N/N=C\c1cc(Br)ccc1O)c1ccc(S(=O)(=O)N2CCCCC2)cc1	-7	-137	137*	2	0
CCN(CC)S(=O)(=O)c1ccc(Cl)c(NC(=S)NC(=O)C2CCCC2)c1	-2	-71	71*	·	0
O=C(COC(=O)Cc1ccc(Br)cc1)NCc1ccc2c(c1)OCO2	·	37	-37	·	0
Nc1nc(-c2ccc(Cl)cc2)cc(C(F)(F)F)n1	2	-13	13	0	-1
COc1cc(NC(=O)c2ccc(C)cc2C)ccc1NC(=O)c1cccs1	0	-84	84*	-1	0
O=c1cc(-c2ccncc2)oc2ccccc12	58*	24	-24	-41	2
CCc1ccc(NC(=O)NNC(=O)c2cc3ccccc3cc2O)cc1	0	-38	38	3	-1
CCOC(=O)C1=C(C)N(C[C@@H]2CC[C@@H](Cc3ccc(-c4ccccc4)cc3)O2)C(=O)NC1C1CC1 (some centres not stated)	·	-10	10	·	-3
Cc1ccc2nc(NNC(=O)c3ccc(S(=O)(=O)N4CCc5ccccc5C4)cc3)sc2c1	-1	-119	119*	-1	2
CCOc1ccc(NC(=O)CN2CCN(CC(=O)Nc3cccc(F)c3)CC2)cc1	0	-50	50	·	1
O=c1cc(CN2CCN(C/C=C/c3ccccc3)CC2)c2cc(O)c(-c3ccccc3)cc2o1	0	-26	26	-4	0
COc1cc(C(=O)NCC(=O)N/N=C/c2ccco2)cc(OC)c1OC	-2	-15	15	-2	0
CCOc1ccc(OCCn2nnc3ccccc3c2=O)cc1	0	152*	-152	1	3
CCOC(=O)C1=C(O)/C(=C/c2cc(OC)c(O)c(OC)c2)SC1=Nc1ccc(OC)cc1	·	-86	86*	-2	3
COc1cc(SSc2cc(OC)cc([N+](=O)[O-])c2N)c(N)c([N+](=O)[O-])c1	0	-60	60	-1	7
SMILES	GSK3 alpha inh	SR-BI uptake up	SR-BI DiI inh	GSK3beta inhib	CDK5 p35 inh
CCCc1sc(N/N=C/c2ccccn2)nc1-c1ccc(Br)cc1	1	-72	72*	2	-2
COc1ccc(Cl)cc1NC(=O)CN(C)Cc1cccs1	-1	-72	72*	·	1
CCNC(=S)Nc1cccc([N+](=O)[O-])c1	0	·	·	2	·
CCN1CCN(C(=O)c2ccc(NS(=O)(=O)c3ccccc3)cc2)CC1	0	-2	2	-1	1
C[C@H]1CN([C@@H](C)CO)C(=O)c2cccc(NC(=O)c3cnccn3)c2O[C@@H]1CN(C)S(=O)(=O)c1ccc(F)cc1	55*	12	-12	·	3
COc1ccccc1CC(=O)Nc1cc2oc3ccccc3c2cc1OC	-6	-87	87*	0	-2
CC(=O)c1cccc(Nc2nc(-c3sc(C)nc3C)cs2)c1	2	-71	71*	1	-1
Cc1ccccc1Nc1c([N+](=O)[O-])ccc2c1=NC1(CCCCC1)N=2	4	-83	83*	3	1
Nc1nc(NCCO)nc(N2CCCCCC2)c1[N+](=O)[O-]	54*	11	-11	-17	6
COc1ccc(-c2cc(C(=O)NCCc3ccc(S(N)(=O)=O)cc3)c3ccccc3n2)cc1	-3	-56	56	-1	-2
N#Cc1nc(COc2ccccc2Cl)oc1N1CCCC1	-8	-19	19	-2	-5
O=C(NC1CC2CCCC(C1)N2C(=O)Nc1ccc(F)cc1)c1ccccc1 (configuration not stated)	1	·	·	2	1
Cc1ccc(C(=O)C=CNNC(=O)c2ccccc2)cc1	-2	-44	44	0	1
O=C(Nc1ccccc1OC(F)F)c1cc2c(s1)CCC2	-5	-38	38	-1	0
N#Cc1c(/N=C/c2ccccc2)oc(-c2ccccc2)c1-c1ccccc1	-4	-7	7	1	1
CC1CCC(C(C)C)C(OC(=O)C2=C3c4ccccc4S(=O)(=O)N3CC2)C1 (configuration not stated)	0	-71	71*	2	1
COc1ccc(C(=O)Nc2cccc(C(=O)N/N=C/c3ccc(OC)cc3OC)c2)cc1	-2	-89	90*	-1	2
COc1cc(C2C(C#N)=C(N)Oc3n[nH]c(-c4cccnc4)c32)cc(Br)c1O (configuration not stated)	53*	-7	7	-34	0
C=CCNc1nc(Cl)nc(Nc2ccc([N+](=O)[O-])cc2)n1	-1	0	0	-3	-1
